Assay results published in ChEMBL document CHEMBL1158774, “Collagenase inhibitory quinic acid esters from Ipomoea pes-caprae” (J Nat Prod, 2005).

Assay: Inhibition of collagenase type 5
Summary of the method: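 Collagenase type V ([…]) with a 20 µg/mL enzyme solution is preincubated with samples in 4% MeOH at 37 °C for 10 min. Fluorogenic substrate MOCAc-Pro-Leu-Gly-Leu-A2pr(Dnp)-Ala-Arg-NH2 (5 µM solution) is then added. Fluorescence (ex 320, em 405 nm) is read during 1 h at 37 °C. Phosphoramidon is the positive control.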

Row | IC50 [µM] | SMILES
1 | 26.6 | COC(=O)[C@]1(O)C[C@@H](O)[C@@H](OC(=O)/C=C/c2ccc(O)c(O)c2)[C@H](OC(=O)/C=C/c2ccc(O)c(O)c2)C1
2 | 5.8 | COC(=O)[C@]1(O)C[C@@H](OC(=O)/C=C/c2ccc(O)c(O)c2)[C@@H](O)[C@H](OC(=O)/C=C/c2ccc(O)c(O)c2)C1
3 | 23.6 | O=C(/C=C/c1ccc(O)c(O)c1)O[C@@H]1C[C@](O)(C(=O)O)C[C@@H](OC(=O)/C=C/c2ccc(O)c(O)c2)[C@H]1O
4 | 0.6 | CC(C)C[C@H](NP(=O)(O)O[C@@H]1O[C@@H](C)[C@H](O)[C@@H](O)[C@H]1O)C(=O)N[C@@H](Cc1c[nH]c2ccccc12)C(=O)O [PHOSPHORAMIDON]
5 | 82.7 | O=C(O)/C=C/c1ccc(O)c(O)c1 [CAFFEIC ACID]
6 | > 500 | O=C(O)[C@]1(O)C[C@@H](O)[C@@H](O)[C@H](O)C1 [QUINIC ACID]
7 | 14.2 | O=C(/C=C/c1ccc(O)c(O)c1)O[C@@H]1[C@H](OC(=O)/C=C/c2ccc(O)cc2)C[C@@](OC(=O)/C=C/c2ccc(O)cc2)(C(=O)O)C[C@H]1OC(=O)/C=C/c1ccc(O)c(O)c1
8 | 19.1 | O=C(/C=C/c1ccc(O)c(O)c1)O[C@@H]1C[C@](O)(C(=O)O)C[C@@H](OC(=O)/C=C/c2ccc(O)c(O)c2)[C@H]1OC(=O)/C=C/c1ccc(O)cc1
9 | 16.2 | COC(=O)[C@@]1(O)C[C@@H](O)[C@H](OC(=O)/C=C/c2ccc(O)c(O)c2)[C@H](OC(=O)/C=C/c2ccc(O)c(O)c2)C1 [3,4-O-TRANS-CAFFEOYLQUINIC ACID METHYL ESTER]
10 | 37.2 | O=C(/C=C/c1ccc(O)c(O)c1)O[C@@H]1[C@H](O)C[C@@](O)(C(=O)O)C[C@H]1OC(=O)/C=C/c1ccc(O)c(O)c1
